Test results reported in ChEMBL document CHEMBL5058577, “EUbOPEN Chemogenomics Library 2 (Multiplex)” (2022).

Tested on: U2OS
Test: Multiplex assay against U2OS
Format: toxicity, cell-based
Settings: human
Summary of the method: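 Tubulin, mitochondrial-mass and membrane-permeability phenotypes are per cents of healthy-nucleus cells. Cells were gated by CellPathfinder machine learning into Hoechst high-intensity objects or normal cells, normal cells into healthy, pyknosed or fragmented nuclei, and pyknosed cells into mitotic or apoptotic. Before that, live cells stained at seeding with Hoechst33342, BioTracker Green Microtubule Cytoskeleton Dye, MitoTracker Red and Annexin V Alexa Fluor 680 were imaged on a CQ1 microscope at 37°C and 5% CO2 after compound addition.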

[1] = 12 h, 1 µM, compound concentration 1 uM, replicate 1
[2] = 12 h, 1 µM, compound concentration 1 uM, replicate 2
[3] = 12 h, 10 µM, compound concentration 10 uM, replicate 1
[4] = 12 h, 10 µM, compound concentration 10 uM, replicate 2
[5] = 24 h, 1 µM, compound concentration 1 uM, replicate 1
[6] = 24 h, 1 µM, compound concentration 1 uM, replicate 2
[7] = 24 h, 10 µM, compound concentration 10 uM, replicate 1
[8] = 24 h, 10 µM, compound concentration 10 uM, replicate 2
[9] = 48 h, 1 µM, compound concentration 1 uM, replicate 1
[10] = 48 h, 1 µM, compound concentration 1 uM, replicate 2
[11] = 48 h, 10 µM, compound concentration 10 uM, replicate 1
[12] = 48 h, 10 µM, compound concentration 10 uM, replicate 2

Structure (SMILES): CCCCCCNC(=O)Nc1ccc(S(=O)(=O)Nc2ccc(CCNC[C@H](O)COc3ccc(O)cc3)cc2)cc1 [L-755507]
- Population Apoptotic (%) [1]: 86%
- Population Fragmented Nuclei (%) [1]: 22%
- Population Healthy Nuclei (%) [1]: 67%
- Population Hoechst High Intensity Objects (%) [1]: 4%
- Population Membrane Permeable-Phenotype (%) [1]: 4%
- Population Mitochondria Different-Phenotype (%) [1]: 4%
- Population Mitotic Cells (%) [1]: 13%
- Population Normal (%) [1]: 95%
- Population Pyknosed Nuclei (%) [1]: 9%
- Population Tubulin-Different-Phenotype (%) [1]: 4%
- Total Cell Count [1]: 231
- Population Apoptotic (%) [2]: 100%
- Population Fragmented Nuclei (%) [2]: 18%
- Population Healthy Nuclei (%) [2]: 75%
- Population Hoechst High Intensity Objects (%) [2]: 0%
- Population Membrane Permeable-Phenotype (%) [2]: 10%
- Population Mitochondria Different-Phenotype (%) [2]: 1%
- Population Mitotic Cells (%) [2]: 0%
- Population Normal (%) [2]: 99%
- Population Pyknosed Nuclei (%) [2]: 5%
- Population Tubulin-Different-Phenotype (%) [2]: 5%
- Total Cell Count [2]: 120
- Population Apoptotic (%) [3]: 60%
- Population Fragmented Nuclei (%) [3]: 31%
- Population Healthy Nuclei (%) [3]: 59%
- Population Hoechst High Intensity Objects (%) [3]: 3%
- Population Membrane Permeable-Phenotype (%) [3]: 13%
- Population Mitochondria Different-Phenotype (%) [3]: 11%
- Population Mitotic Cells (%) [3]: 40%
- Population Normal (%) [3]: 96%
- Population Pyknosed Nuclei (%) [3]: 9%
- Population Tubulin-Different-Phenotype (%) [3]: 10%
- Total Cell Count [3]: 282
- Population Apoptotic (%) [4]: 72%
- Population Fragmented Nuclei (%) [4]: 19%
- Population Healthy Nuclei (%) [4]: 72%
- Population Hoechst High Intensity Objects (%) [4]: 2%
- Population Membrane Permeable-Phenotype (%) [4]: 19%
- Population Mitochondria Different-Phenotype (%) [4]: 15%
- Population Mitotic Cells (%) [4]: 27%
- Population Normal (%) [4]: 97%
- Population Pyknosed Nuclei (%) [4]: 8%
- Population Tubulin-Different-Phenotype (%) [4]: 15%
- Total Cell Count [4]: 140
- Population Apoptotic (%) [5]: 83%
- Population Fragmented Nuclei (%) [5]: 22%
- Population Healthy Nuclei (%) [5]: 66%
- Population Hoechst High Intensity Objects (%) [5]: 4%
- Population Membrane Permeable-Phenotype (%) [5]: 5%
- Population Mitochondria Different-Phenotype (%) [5]: 5%
- Population Mitotic Cells (%) [5]: 16%
- Population Normal (%) [5]: 95%
- Population Pyknosed Nuclei (%) [5]: 11%
- Population Tubulin-Different-Phenotype (%) [5]: 3%
- Total Cell Count [5]: 285
- Population Apoptotic (%) [6]: 92%
- Population Fragmented Nuclei (%) [6]: 23%
- Population Healthy Nuclei (%) [6]: 67%
- Population Hoechst High Intensity Objects (%) [6]: 2%
- Population Membrane Permeable-Phenotype (%) [6]: 11%
- Population Mitochondria Different-Phenotype (%) [6]: 1%
- Population Mitotic Cells (%) [6]: 7%
- Population Normal (%) [6]: 97%
- Population Pyknosed Nuclei (%) [6]: 9%
- Population Tubulin-Different-Phenotype (%) [6]: 5%
- Total Cell Count [6]: 143
- Population Apoptotic (%) [7]: 85%
- Population Fragmented Nuclei (%) [7]: 25%
- Population Healthy Nuclei (%) [7]: 65%
- Population Hoechst High Intensity Objects (%) [7]: 2%
- Population Membrane Permeable-Phenotype (%) [7]: 7%
- Population Mitochondria Different-Phenotype (%) [7]: 4%
- Population Mitotic Cells (%) [7]: 14%
- Population Normal (%) [7]: 97%
- Population Pyknosed Nuclei (%) [7]: 9%
- Population Tubulin-Different-Phenotype (%) [7]: 3%
- Total Cell Count [7]: 307
- Population Apoptotic (%) [8]: 88%
- Population Fragmented Nuclei (%) [8]: 14%
- Population Healthy Nuclei (%) [8]: 79%
- Population Membrane Permeable-Phenotype (%) [8]: 9%
- Population Mitochondria Different-Phenotype (%) [8]: 5%
- Population Mitotic Cells (%) [8]: 11%
- Population Pyknosed Nuclei (%) [8]: 6%
- Population Tubulin-Different-Phenotype (%) [8]: 6%
- Total Cell Count [8]: 149
- Population Apoptotic (%) [9]: 78%
- Population Fragmented Nuclei (%) [9]: 14%
- Population Healthy Nuclei (%) [9]: 74%
- Population Hoechst High Intensity Objects (%) [9]: 1%
- Population Membrane Permeable-Phenotype (%) [9]: 6%
- Population Mitochondria Different-Phenotype (%) [9]: 3%
- Population Mitotic Cells (%) [9]: 21%
- Population Normal (%) [9]: 98%
- Population Pyknosed Nuclei (%) [9]: 11%
- Population Tubulin-Different-Phenotype (%) [9]: 3%
- Total Cell Count [9]: 422
- Population Apoptotic (%) [10]: 91%
- Population Fragmented Nuclei (%) [10]: 26%
- Population Healthy Nuclei (%) [10]: 61%
- Population Hoechst High Intensity Objects (%) [10]: 4%
- Population Membrane Permeable-Phenotype (%) [10]: 12%
- Population Mitochondria Different-Phenotype (%) [10]: 5%
- Population Mitotic Cells (%) [10]: 8%
- Population Normal (%) [10]: 95%
- Population Pyknosed Nuclei (%) [10]: 12%
- Population Tubulin-Different-Phenotype (%) [10]: 6%
- Total Cell Count [10]: 188
- Population Apoptotic (%) [11]: 80%
- Population Fragmented Nuclei (%) [11]: 19%
- Population Healthy Nuclei (%) [11]: 70%
- Population Hoechst High Intensity Objects (%) [11]: 2%
- Population Membrane Permeable-Phenotype (%) [11]: 7%
- Population Mitochondria Different-Phenotype (%) [11]: 2%
- Population Mitotic Cells (%) [11]: 20%
- Population Normal (%) [11]: 97%
- Population Pyknosed Nuclei (%) [11]: 9%
- Population Tubulin-Different-Phenotype (%) [11]: 4%
- Total Cell Count [11]: 419
- Population Apoptotic (%) [12]: 94%
- Population Fragmented Nuclei (%) [12]: 13%
- Population Healthy Nuclei (%) [12]: 78%
- Population Hoechst High Intensity Objects (%) [12]: 1%
- Population Mitochondria Different-Phenotype (%) [12]: 3%
- Population Mitotic Cells (%) [12]: 5%
- Population Normal (%) [12]: 98%
- Population Pyknosed Nuclei (%) [12]: 7%
- Population Tubulin-Different-Phenotype (%) [12]: 6%
- Total Cell Count [12]: 242
